Structures can show the parent of a compound that is named as a salt.
Columns and labels:
Cavia porcellus [1] = species on record: Cavia porcellus; assay: Ability to prevent constrictions induced by SRS-A (slow reacting substance of anaphylaxis) in guinea pig ileum at a concentration of 1x 10E-5 M; format: functional
Cavia porcellus [2] = species on record: Cavia porcellus; assay: Ability to prevent constrictions induced by SRS-A (slow reacting substance of anaphylaxis) in guinea pig ileum; format: functional
How it was run: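 Ileum segments (1.5 cm) from 200–250 g guinea pigs are held in Tyrode's solution with 10^-6 M atropine sulfate and 10^-6 M pyrilamine maleate, at 37 °C, aerated with 95% O2/5% CO2. SRS-A comes from egg albumin challenge of chopped lung from actively sensitized guinea pigs, dosed to give 50% of maximal isotonic contraction. Compound is added 3 min before challenge. Three concentrations (10–90% inhibition) are run in duplicate, and IC50 is taken from the log dose-response curve.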

Structure (SMILES)	inhibition at 10 µM (Cavia porcellus [1]) [%]	IC50 (Cavia porcellus [2]) [nM]
CCN(CC)CCOC(=O)c1ccc2nc3ccc(SC)cc3c(=O)n2c1	0	
CC(C)c1ccc2nc3ccc(C(=O)OCCN4CCCCC4)cn3c(=O)c2c1		6000
CC(C)c1ccc2nc3ccc(C(=O)NCCN(C(C)C)C(C)C)cn3c(=O)c2c1		1000
CC(C)c1ccc2nc3ccc(C(=O)NCCN(C4CCCCC4)C4CCCCC4)cn3c(=O)c2c1		2000
CC(C)c1ccc2nc3ccc(C(=O)NCCN4CCCCC4)cn3c(=O)c2c1	15	
CC(C)c1ccc2nc3ccc(C(=O)NCCN(c4ccccc4)c4ccccc4)cn3c(=O)c2c1		10000
CCCc1c(OCC(O)COc2ccc3c(=O)cc(C(=O)O)oc3c2CCC)ccc(C(C)=O)c1O (stereo not drawn) [FPL-55712 SODIUM SALT]		35
CCN(CC)CC(C)OC(=O)c1ccc2nc3ccc(C(C)C)cc3c(=O)n2c1 (stereo not drawn)		10000
CCN(CC)CCNC(=O)c1ccc2nc3ccc(CC(C)C)cc3c(=O)n2c1		1000
CCC(C)c1ccc2nc3ccc(C(=O)NCCN(CC)CC)cn3c(=O)c2c1 (stereo not drawn)		10000
CCN(CC)CCNC(=O)c1ccc2nc3ccc(C(C)C)cn3c(=O)c2c1	6	
CC(C)c1ccc2nc3ccc(C(=O)NCCN4CCN(C)CC4)cn3c(=O)c2c1	34	
CCN(CC)CCOC(=O)c1ccc2nc3ccc(OC(C)C)cc3c(=O)n2c1	17	
CCN(CC)CCCNC(=O)c1ccc2nc3ccc(C(C)C)cc3c(=O)n2c1	37	
CCN(CC)CCOC(=O)c1ccc2nc3ccc(OC)cc3c(=O)n2c1	0	
CCN(CC)CCOC(=O)c1ccc2nc3ccc(C)cc3c(=O)n2c1	11	
CC(C)c1ccc2nc3ccc(C(=O)NCCN4CCN(c5ccccc5)CC4)cn3c(=O)c2c1		1000
CC(C)c1ccc2nc3ccc(C(=O)NCCN(C)C)cn3c(=O)c2c1	42	
CCCCCOC(=O)c1ccc2nc3ccc(C(C)C)cc3c(=O)n2c1	10	
CC(C)c1ccc2nc3ccc(C(=O)NCCN4CCC(c5ccccc5)CC4)cn3c(=O)c2c1		1000
CCN(CC)CCOC(=O)c1ccc2nc3ccc(C(C)C)cn3c(=O)c2c1	5	
CCN(CC)CCNC(=O)c1ccc2nc3ccc(C(C)(C)C)cc3c(=O)n2c1		10000
CC(C)c1ccc2nc3ccc(C(=O)NCCN4C(C)(C)CCCC4(C)C)cn3c(=O)c2c1		1000
CC(C)c1ccc2nc3ccc(C(=O)NCCN4CCN(C(c5ccccc5)c5ccccc5)CC4)cn3c(=O)c2c1		1000
CC(C)c1ccc2nc3ccc(C(=O)NCCNc4ccccc4)cn3c(=O)c2c1		2500
CCN(CC)CCNC(=O)c1ccc2nc3ccc(C(C)C)cc3c(=O)n2c1		5000
CCN(CC)CCOC(=O)c1ccc2nc3ccc(C(C)C)cc3c(=O)n2c1		4000
CC(C)c1ccc2nc3ccc(C(=O)NCCN4CCC(Cc5ccccc5)CC4)cn3c(=O)c2c1		1000
